Published values from different studies.
Each line is one published result; the experiments were not run side by side. pIC50, pKd, pKi: −log10 of the molar value.
MAOA: Amine oxidase [flavin-containing] A (MAOA, Homo sapiens, UniProt P21397)
MAL12: Alpha-glucosidase MAL12 (MAL12, Saccharomyces cerevisiae S288c, UniProt P53341)
FABP1: Fatty acid-binding protein, liver (FABP1, Homo sapiens, UniProt P07148)
ADRA1A: Alpha-1A adrenergic receptor (ADRA1A, Homo sapiens, UniProt P35348)

Compound	target	assay	setting	quantity	result
CC[C@H](C)[C@H](NC(=O)[C@H](C)NC(=O)[C@H](CCC(=O)O)NC(=O)[C@H](Cc1c[nH]cn1)NC(=O)[C@H](CC(C)C)NC(=O)[C@@H](NC(=O)[C@H](Cc1ccccc1)NC(=O)[C@H](CO)NC(=O)[C@@H](NC(=O)[C@H](CC(C)C)NC(=O)[C@H](CC(=O)O)NC(=O)[C@H](CC(C)C)NC(=O)[C@@H]1CCCN1)[C@@H](C)O)C(C)C)C(=O)O	MAOA	enzyme activity, inhibitor, fluorescence		pIC50	4.14
CN1C(=S)N(c2ccccc2)C(=O)/C1=C1/C(=O)N(C)c2ccc(Cl)cc21	MAL12	enzyme activity, inhibitor, absorbance		pIC50	3.80
O=C(Nc1ccc([N+](=O)[O-])cc1Cl)c1cc(Cl)ccc1O	FABP1	ligand displacement, fluorescence		pKd	5.01
COc1cc(O)cc(/C=C/c2ccc(O)cc2)c1	MAL12	enzyme activity, inhibitor, absorbance	pH 6.8	pIC50	4.93
O=P(Oc1ccccc1)(Oc1ccccc1)C(NCc1cncc2ccccc12)c1ccc(O)cc1 (stereo not shown)	sn-1-specific diacylglycerol lipase ABHD11 (ABHD11, Homo sapiens, UniProt Q8NFV4)	enzyme activity, inhibitor	lysate	pIC50	5.72
CC[C@H](C)[C@H](N)C(=O)N1CCC[C@H]1C(=O)N1CCC[C@H]1C(=O)NCC(=O)N[C@H](C(=O)N1CCC[C@H]1C(=O)N[C@@H](Cc1ccc(O)cc1)C(=O)O)C(C)C	MAOA	enzyme activity, inhibitor, fluorescence		pIC50	3.08
CCOC(=O)c1ccc(OC(=O)CCCCCN=C(N)N)cc1	Kallikrein-7 (KLK7, Homo sapiens, UniProt P49862)	enzyme activity, inhibitor		pIC50	4.81
COc1cc2c3c(c1OC)-c1c(OC)ccc(Cl)c1CC3N(C)CC2 (racemic)	ADRA1A	cell-free assay, radioligand		pKi	7.64
Cc1cc(SC2=C(O)C[C@@](CCc3ccc(N)cc3)(C(C)C)OC2=O)c(C(C)(C)C)cc1CO	FABP1	ligand displacement, fluorescence		pKd	5.77
CCc1ccc(N2C(=O)/C(=C3/C(=O)N(C)c4ccc(Cl)cc43)NC2=S)cc1	MAL12	enzyme activity, inhibitor, absorbance		pIC50	3.89
O=S(=O)(O)C(F)(F)C(F)(F)C(F)(F)C(F)(F)C(F)(F)C(F)(F)F	FABP1	ligand displacement, fluorescence		pKd	4.95
COc1cc2c3c(c1OC)-c1c(OC)ccc(Br)c1CC3N(C)CC2 (stereo not shown)	ADRA1A	cell-free assay, radioligand		pKi	7.80
COc1cc2c(cc1OC)CN(CCc1ccc(NC(=O)c3cccc4c(=O)c5cccc(OC)c5[nH]c34)cc1)CC2	ADRA1A	cell-free assay		pKi	6.74
